Source: ChEMBL document CHEMBL2151030, “Improving the solubility of a new class of antiinflammatory pharmacodynamic hybrids, that release nitric oxide and inhibit cycloxygenase-2 isoenzyme” (Eur J Med Chem, 2012)
≈ marks a conversion by molar mass, not a printed value.

Columns and labels:
[1] = target: T1, Prostaglandin G/H synthase 1 (Mus musculus) (UniProt P22437); test: Inhibition of COX1-mediated PGE2 production in mouse J774 cells at 10 uM preincubated for 15 mins measured after 30 mins by radioimmunoassay relative to control; assay type: cell-based
T1 sequence (whole entry): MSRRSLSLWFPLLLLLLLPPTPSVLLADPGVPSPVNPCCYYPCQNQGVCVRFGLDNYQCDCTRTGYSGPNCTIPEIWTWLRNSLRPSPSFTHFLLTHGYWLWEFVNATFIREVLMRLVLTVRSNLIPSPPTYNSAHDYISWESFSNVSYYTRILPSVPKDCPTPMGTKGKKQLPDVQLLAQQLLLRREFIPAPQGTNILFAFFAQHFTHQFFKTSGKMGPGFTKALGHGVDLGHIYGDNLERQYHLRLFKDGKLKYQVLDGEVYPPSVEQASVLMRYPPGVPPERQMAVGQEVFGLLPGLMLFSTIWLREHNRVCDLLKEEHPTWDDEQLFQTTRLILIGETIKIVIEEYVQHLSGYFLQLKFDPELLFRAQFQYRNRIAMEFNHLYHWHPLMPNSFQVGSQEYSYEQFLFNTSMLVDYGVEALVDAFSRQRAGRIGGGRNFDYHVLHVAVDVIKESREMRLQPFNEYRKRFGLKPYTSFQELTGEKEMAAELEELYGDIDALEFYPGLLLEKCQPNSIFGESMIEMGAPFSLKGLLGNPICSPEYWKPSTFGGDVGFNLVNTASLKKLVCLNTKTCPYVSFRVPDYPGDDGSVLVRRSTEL
Procedure, shortened: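 Murine J774 macrophages in DMEM with 10% FBS, glutamine, HEPES, pyruvate and antibiotics, adhered 2 h at 37 °C in 5% CO2. Medium was refreshed, cells were pretreated with compound for 15 min, then given 15 μM arachidonic acid for 30 min at 37 °C. PGE2 in supernatant was measured by RIA as % inhibition versus control, triplicate wells, mean of three experiments.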

[2] = target: T2, Prostaglandin G/H synthase 2 (Mus musculus) (UniProt Q05769); test: Inhibition of COX2-mediated PGE2 production in LPS-induced mouse J774 cells by radioimmunoassay relative to control; assay type: cell-based; set-up: concentration or dose not given beside the values; settings: concentration not given here
T2 sequence (whole entry): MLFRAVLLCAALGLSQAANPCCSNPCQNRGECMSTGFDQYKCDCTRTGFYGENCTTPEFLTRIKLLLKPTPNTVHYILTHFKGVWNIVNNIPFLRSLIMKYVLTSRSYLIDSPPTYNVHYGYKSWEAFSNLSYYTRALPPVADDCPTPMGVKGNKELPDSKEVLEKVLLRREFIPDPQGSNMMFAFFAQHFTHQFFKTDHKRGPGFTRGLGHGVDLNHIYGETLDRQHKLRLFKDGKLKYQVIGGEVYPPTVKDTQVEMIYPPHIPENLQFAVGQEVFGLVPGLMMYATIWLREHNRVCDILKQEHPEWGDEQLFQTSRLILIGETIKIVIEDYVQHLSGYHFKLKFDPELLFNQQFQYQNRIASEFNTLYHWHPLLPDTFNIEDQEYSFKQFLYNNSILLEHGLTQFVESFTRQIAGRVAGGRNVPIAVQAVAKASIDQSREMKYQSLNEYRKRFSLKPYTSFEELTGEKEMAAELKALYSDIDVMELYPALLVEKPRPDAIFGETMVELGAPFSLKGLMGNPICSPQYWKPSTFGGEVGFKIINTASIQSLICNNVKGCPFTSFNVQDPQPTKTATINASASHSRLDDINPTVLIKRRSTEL
Procedure, shortened: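 J774 cells, cultured as for the COX-1 assay, were stimulated 24 h with E. coli LPS (10 µg/mL) to induce COX-2, with or without compound at 0.01–10 μM. Supernatant PGE2 was measured by RIA as % inhibition versus control, triplicate wells, mean of three experiments. IC50 came from a sigmoidal variable-slope dose-response fit.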

[3] = target: T3, Prostaglandin G/H synthase 1 (Mus musculus, UniProt P22437); test: Inhibition of COX1-mediated PGE2 production in mouse J774 cells preincubated for 15 mins measured after 30 mins by radioimmunoassay; assay type: cell-based
T3 sequence (P22437 whole entry): T1 sequence (whole entry)
Procedure, shortened: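 Murine J774 macrophages in DMEM/10% FBS, adhered 2 h at 37 °C. […] Supernatant PGE2 measured by RIA. Triplicate wells, mean of three experiments; IC50 by sigmoidal variable-slope fit.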

[4] = target: T4, Prostaglandin G/H synthase 2 (Mus musculus, UniProt Q05769); test: Inhibition of COX2-mediated PGE2 production in LPS-induced mouse J774 cells by radioimmunoassay; assay type: cell-based
T4 sequence (Q05769 whole entry): T2 sequence (whole entry)
Procedure, shortened: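 J774 murine macrophages stimulated 24 h with E. coli LPS (10 µg/mL) to induce COX-2, with or without compound (0.01–10 μM). Supernatant PGE2 measured by RIA; percent inhibition against controls. Triplicate wells, mean of three experiments; IC50 from sigmoidal variable-slope fit.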

J774 = test: Selectivity index, ratio of IC50 for COX1-mediated PGE2 production to IC50 for COX2-mediated PGE2 production in mouse J774 cells; assay type: cell-based
Procedure, shortened: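 Ratio of the COX-1 IC50 to the COX-2 IC50, both from PGE2 RIA in J774 cells. For COX-1, cells were given compound for 15 min, then 15 μM arachidonic acid for 30 min; lower concentrations (0.01–1 μM) were tested when warranted. For COX-2, cells were given LPS 10 µg/mL for 24 h with compound at 0.01–10 μM. IC50 came from a sigmoidal variable-slope fit.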

[5] = Solubility of the compound in simulated gastric fluid without pepsin at pH 1.5 by HPLC analysis; assay type: physicochemical
Procedure, shortened: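 Compound from 20 mM DMSO stock diluted 1:100 into 0.05 M simulated gastric fluid without pepsin (pH 1.5 with HCl), duplicate wells on a solubility filter plate, shaken 90 min at 300 rpm. Seven-point calibration standards from 1 to 200 μM.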

[6] = Solubility of the compound in PBS buffer at pH 7.4 by HPLC analysis; assay type: physicochemical
Procedure, shortened: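 20 mM DMSO stocks diluted 1:100 into 0.01 M PBS pH 7.4 in duplicate wells of a solubility filter plate, shaken 90 min at 300 rpm. Seven-point calibration standards from 1 to 200 μM.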

Mus musculus [7] = test: Analgesic activity in Swiss albino mouse assessed as reduction of acetic acid-induced writhing at 35.9 nmol/kg, po after 5 mins; assay type: functional; set-up: scale not given: the % may be the effect or the level left
Procedure, shortened: (§1)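 Male Swiss albino mice (23-25 g), standard diet and water ad libitum, 23 ± 1 °C, 12 h light/dark cycle. Test compound given orally; 0.6% acetic acid (10 mL/kg) injected ip. Stretching movements counted for 10 min, beginning 5 min after administration.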

Mus musculus [8] = test: Analgesic activity in Swiss albino mouse assessed as reduction of acetic acid-induced writhing at 71.8 nmol/kg, po after 5 mins; assay type: functional; set-up: scale not given: the % may be the effect or the level left; procedure, shortened: as §1
Aorta = test: Vasorelaxant activity in Wistar rat endothelium-denuded thoracic aortic ring assessed as inhibition of KCl-induced contractile tone in presence of guanylate cyclase inhibitor ODQ; assay type: functional, tissue-based
Procedure, shortened: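 Male normotensive Wistar rats (250–350 g); thoracic aortic rings, endothelium removed by rubbing, removal confirmed by <10% relaxation to ACh (10 µM) in KCl (30 mM)-contracted rings. ODQ 1 µM incubated after confirmation; rings contracted with KCl 30 mM, then 3-fold increasing compound concentrations (1 nM–10 µM). Isometric tension; pIC50 from half reduction of KCl tone; mean ± SE, 6–10 experiments.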

Mus musculus [9] = test: Analgesic activity in Swiss albino mouse assessed as reduction of acetic acid-induced writhing at 21 nmol/kg, po after 5 mins; assay type: functional; set-up: scale not given: the % may be the effect or the level left; procedure, shortened: as §1
Mus musculus [10] = test: Analgesic activity in Swiss albino mouse assessed as reduction of acetic acid-induced writhing at 42 nmol/kg, po after 5 mins; assay type: functional; set-up: scale not given: the % may be the effect or the level left; procedure, shortened: as §1
Rattus norvegicus [11] = test: Antiinflammatory activity in rat assessed as reduction of carrageenan-induced paw pressure at 20 mg/kg, po after 15 mins post carrageenan-challenge; assay type: functional; set-up: scale not given: the % may be the effect or the level left
Procedure, shortened: (§2)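 Rats (Sprague-Dawley or Wistar, 150-200 g) received intraplantar carrageenan 4 h before testing, then oral compound or CMC vehicle. Paw-pressure threshold read before treatment and at 15, 30, 45 and 60 min after treatment, compared with saline and carrageenan controls.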

Rattus norvegicus [12] = test: Antiinflammatory activity in rat assessed as reduction of carrageenan-induced paw pressure at 20 mg/kg, po after 30 mins post carrageenan-challenge; assay type: functional; set-up: scale not given: the % may be the effect or the level left; procedure, shortened: as §2
Rattus norvegicus [13] = test: Antiinflammatory activity in rat assessed as reduction of carrageenan-induced paw pressure at 20 mg/kg, po after 45 mins post carrageenan-challenge; assay type: functional; set-up: scale not given: the % may be the effect or the level left; procedure, shortened: as §2
Rattus norvegicus [14] = test: Antiinflammatory activity in rat assessed as reduction of carrageenan-induced paw pressure at 20 mg/kg, po after 60 mins post carrageenan-challenge; assay type: functional; set-up: scale not given: the % may be the effect or the level left; procedure, shortened: as §2
Rattus norvegicus [15] = test: Antiinflammatory activity in rat assessed as reduction of carrageenan-induced paw pressure at 40 mg/kg, po after 15 mins post carrageenan-challenge; assay type: functional; set-up: scale not given: the % may be the effect or the level left; procedure, shortened: as §2
Rattus norvegicus [16] = test: Antiinflammatory activity in rat assessed as reduction of carrageenan-induced paw pressure at 40 mg/kg, po after 30 mins post carrageenan-challenge; assay type: functional; set-up: scale not given: the % may be the effect or the level left; procedure, shortened: as §2
Rattus norvegicus [17] = test: Antiinflammatory activity in rat assessed as reduction of carrageenan-induced paw pressure at 40 mg/kg, po after 45 mins post carrageenan-challenge; assay type: functional; set-up: scale not given: the % may be the effect or the level left; procedure, shortened: as §2
Rattus norvegicus [18] = test: Antiinflammatory activity in rat assessed as reduction of carrageenan-induced paw pressure at 40 mg/kg, po after 60 mins post carrageenan-challenge; assay type: functional; set-up: scale not given: the % may be the effect or the level left; procedure, shortened: as §2
Rattus norvegicus [19] = test: Antiinflammatory activity in rat assessed as reduction of carrageenan-induced oedema in right hind paw at 20 mg/kg, po after 4 hrs post carrageenan-challenge; assay type: functional; set-up: scale not given: the % may be the effect or the level left
Procedure, shortened: (§3)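 Sprague-Dawley or Wistar rats (150-200 g). Carrageenan injected intraplantar; oral treatment with test compound or CMC vehicle. Right hind paw volume measured 4 h after carrageenan and compared with saline- and carrageenan-treated controls.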

Rattus norvegicus [20] = test: Antiinflammatory activity in rat assessed as reduction of carrageenan-induced oedema in right hind paw at 40 mg/kg, po after 4 hrs post carrageenan-challenge; assay type: functional; set-up: scale not given: the % may be the effect or the level left; procedure, shortened: as §3
Liver = test: Induction of nitrite/nitrate production in Wistar rat liver homogenates at 1 mM; assay type: functional, tissue-based; settings: TDE = time-dependent effect
Procedure, shortened: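 Liver from male Wistar rats (250–350 g), perfused with cold buffer (pH 7.4), homogenized 1:5 w/v. Homogenate in K2HPO4/EDTA buffer pH 7.4 with 1 mM glutathione, NADH and NADPH at 37 °C; compound added from DMSO at 1 mM final. Aliquots at 5-120 min into H2SO4/KI; quantified against sodium nitrite calibration.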

Cc1c(C(N)C(=O)OCCCO)cc(-c2ccc(S(C)(=O)=O)cc2)n1-c1cccc(F)c1 (centres undefined)
inhibition [1]: 30% | inhibition [2]: 79% | IC50 [3]: > 10 µM | IC50 [4]: 1.19 µM | Ratio IC50 (J774): > 8.4

Cc1c(C(N)C(=O)OCCCCO[N+](=O)[O-])cc(-c2ccc(S(C)(=O)=O)cc2)n1-c1ccc(F)cc1 (centres undefined)
solubility [5]: > 200 µM | solubility [6]: 70.8 µM (≈ 36.8 µg/mL) | inhibition [1]: 1% | inhibition [2]: 82% | IC50 [3]: > 10 µM | Ratio IC50 (J774): > 10 | Activity (Mus musculus [7]): 26.9% | Activity (Mus musculus [8]): 40.7% | IC50 (Aorta): 1.55 µM

Cc1c(CC(=O)OCCO[N+](=O)[O-])cc(-c2ccc(S(C)(=O)=O)cc2)n1-c1cccc(F)c1
solubility [5]: < 1 µM | solubility [6]: 1.6 µM (≈ 0.762 µg/mL) | Activity (Mus musculus [9]): 30.8% | Activity (Mus musculus [10]): 48.8% | Activity (Rattus norvegicus [11]): 18% | Activity (Rattus norvegicus [12]): 35% | Activity (Rattus norvegicus [13]): 29% | Activity (Rattus norvegicus [14]): 10% | Activity (Rattus norvegicus [15]): 50% | Activity (Rattus norvegicus [16]): 80% | Activity (Rattus norvegicus [17]): 60% | Activity (Rattus norvegicus [18]): 23% | Activity (Rattus norvegicus [19]): 17% | Activity (Rattus norvegicus [20]): 40% | Activity (Liver): tde

Cc1c(C(N)C(=O)OCCCCO[N+](=O)[O-])cc(-c2ccc(S(C)(=O)=O)cc2)n1-c1cccc(F)c1 (centres undefined)
inhibition [1]: 15% | inhibition [2]: 59% | IC50 [3]: > 10 µM | IC50 [4]: 1.41 µM | Ratio IC50 (J774): > 7.09

Cc1c(C(N)C(=O)OCCCO)cc(-c2ccc(S(C)(=O)=O)cc2)n1-c1ccc(F)cc1 (centres undefined)
inhibition [1]: 23% | inhibition [2]: 100% | IC50 [3]: > 10 µM | IC50 [4]: 0.76 µM | Ratio IC50 (J774): > 13.2
